Source: PubChem
Sampled rows, rich in hits. Any-hit rate of the full collection: about 5.3%.
T cruzi repl – inhibitors of intracellular T. cruzi growth, primary screen, luminescence, NIH3T3 host cells; T. cruzi beta-gal in NIH3T3, 90 h; inhibition, % (concentration not given with the values); actives 1.4% (n = 300,000); AID 1885, 2009;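 active = mean inhibition across valid replicates above about 55%, limit read from the data; inconclusive = mean below that limit but half or more replicates reach it; inactive = mean below it, under half of replicates reach it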;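 also: signal also drops with host cell toxicity which is not excluded here; higher percent means less beta-gal luminescence so fewer parasites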
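Incubation – ≥90 h infection period, 3 h prior cell attachment · System – NIH/3T3 fibroblasts plus reporter T. cruzi · Doses – compound pinned at 50 nL/well, DMSO · Read-out basis – percent inhibition of parasite-derived β-gal signal · Signal – luminescent β-galactosidase signal after 60 min lysis · Also added – 5000 T. cruzi trypomastigotes/well · Medium – Low-serum DMEM with 2% FBS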
Mdm2 MdmX PPI – inhibitors of human Mdm2-MdmX association, primary screen, cell-based, luminescence, split luciferase, SaOS-2, uHTS; AID 485346, 2010; inhibition, % at 8 µM; SaOS-2 split-luciferase Mdm2/MdmX complementation; actives 3% (n = 330,000);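 active = inhibition of at least 50% at 8 µM in the primary screen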
Target sequence (O15151 whole entry, looked up): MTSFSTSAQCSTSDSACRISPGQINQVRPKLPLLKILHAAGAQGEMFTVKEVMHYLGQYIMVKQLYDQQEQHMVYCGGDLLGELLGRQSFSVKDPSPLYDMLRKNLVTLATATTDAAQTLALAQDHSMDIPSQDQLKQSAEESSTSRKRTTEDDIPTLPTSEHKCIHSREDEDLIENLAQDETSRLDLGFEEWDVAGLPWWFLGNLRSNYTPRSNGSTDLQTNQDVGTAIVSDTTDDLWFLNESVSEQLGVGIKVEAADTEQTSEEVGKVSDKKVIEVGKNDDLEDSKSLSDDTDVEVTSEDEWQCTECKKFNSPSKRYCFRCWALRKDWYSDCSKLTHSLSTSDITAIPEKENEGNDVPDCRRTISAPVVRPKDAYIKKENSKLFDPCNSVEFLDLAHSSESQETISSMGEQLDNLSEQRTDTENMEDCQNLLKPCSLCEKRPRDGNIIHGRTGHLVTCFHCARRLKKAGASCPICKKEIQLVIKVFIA
Target sequence (Q00987 whole entry, looked up): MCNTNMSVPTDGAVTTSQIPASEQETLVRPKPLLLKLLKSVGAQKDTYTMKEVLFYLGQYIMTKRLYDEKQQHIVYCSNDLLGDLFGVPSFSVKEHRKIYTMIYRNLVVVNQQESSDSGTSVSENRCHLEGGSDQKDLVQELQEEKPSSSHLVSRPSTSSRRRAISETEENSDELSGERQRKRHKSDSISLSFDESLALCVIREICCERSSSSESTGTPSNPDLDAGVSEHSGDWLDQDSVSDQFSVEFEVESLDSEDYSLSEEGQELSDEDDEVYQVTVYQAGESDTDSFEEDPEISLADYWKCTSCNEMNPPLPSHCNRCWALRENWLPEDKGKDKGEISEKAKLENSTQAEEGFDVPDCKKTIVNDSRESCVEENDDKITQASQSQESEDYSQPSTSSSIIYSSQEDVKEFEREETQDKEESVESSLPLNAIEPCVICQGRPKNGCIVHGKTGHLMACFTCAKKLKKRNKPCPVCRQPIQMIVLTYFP
Beta apoptosis – inhibitors of cytokine-induced beta cell apoptosis, primary screen, luminescence; actives 0.8% (n = 300,000); protection from apoptosis, % (concentration not given with the values); INS-1E cytokine-induced death, ATP luminescence, 48 h; percent of positive-control rescue, neutral wells zero;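 active = Every replicate reaches about 75%, or at least half do and their mean reaches it too, limit read from the data; inconclusive = At least half of replicates reach the limit but their mean does not; inactive = Under half of replicates reach the limit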;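 also: higher means more ATP so stronger rescue from cytokine killing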
NLRP3 yeast inh – NALP3 inflammasome inhibitors in reconstituted yeast, primary screen, luminescence, uHTS; actives 0.39% (n = 330,000); inhibition, % at 10 µM; Yeast reconstituted NLRP3/ASC/caspase-1, beta-gal luminescence, 24 h;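 active = inhibition of 50% or more; inactive = inhibition below 50%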
Calb FLC – C. albicans growth inhibition with fluconazole, primary screen, CaCi-2 strain, Alamar Blue fluorescence | C. albicans CaCi-2 + fluconazole, 48 h | growth inhibition, % (no concentration beside the values) | actives 0.57% (n = 300,000) | AID 1979, 2009;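 active = growth inhibition above about 58% in most replicates, limit read from the data, passing the limit was not always enough; inconclusive = exactly half the replicates above a set limit; inactive = most replicates below a set limit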;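 also: all wells also contain fluconazole at 8 µg/ml as a sub-toxic cotreatment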
CSC inhib – cancer stem cell viability inhibitors, primary screen, luminescence | inhibition, % at 7.5 µM | AID 2717, 2010 | actives 1.1% (n = 300,000) | cancer stem cell-like cells viability; in the data active = inhibition above about 75%; inconclusive = no clear call, values can overlap the other calls; tested in HMLE shEcad cells
Each line names hits and unclear results; the compound was inactive in the other large screens; ! = not confirmed by another sample.

COc1ccc(N2CC(NC(=O)N(C)CCC#N)CC2=O)cc1 (stereo not given)	none
FC(F)(F)c1cccc(-c2nnc3ccc(C(F)(F)F)cn23)c1	none (no result: Beta apoptosis)
Cc1cc2c(cc1C)C(c1cc(Br)ccc1F)CC(=O)N2 (stereo not given)	CSC inhib 172.2
C(=C\c1ccccc1)/CN1CCN(Cc2ccc3c(c2)OCCO3)CC1	T cruzi repl 64 (no result: Mdm2 MdmX PPI, Beta apoptosis, NLRP3 yeast inh, CSC inhib)
O=C(CC(Sc1ccc(Br)cc1)C(=O)O)c1ccc(Br)cc1 (stereo not given)	T cruzi repl 54.8 (no result: Beta apoptosis, CSC inhib)
O=C(C1=C[C@H](c2csc3ccccc23)C[C@H](OCc2ccc(CO)cc2)O1)N1CCN(Cc2ccc3c(c2)OCO3)CC1	T cruzi repl 62
Cc1cc2c(c(=O)n1Cc1ccc3c(c1)OCO3)C(c1cccnc1)C(C#N)=C(N)O2 (stereo not given)	T cruzi repl 61
CC(C)NC(=O)CSc1c2c(nc3ccccc13)CCCC2	none
O=C1c2ccccc2C(=O)N1CCCCSc1nc2ccccc2c(=O)n1CCCN1CCOCC1	none
Cc1cccc(/C(N)=N/OC(=O)c2ccc(Cl)cc2Cl)c1	none
CCN(CC)CCCOC(=O)c1ccc(OC)cc1O	T cruzi repl 83.9
COC(=O)c1cn(-c2ccccc2)nc1-c1ccncc1	none (no result: CSC inhib)
CC(C)=C(C#N)c1nc2ccccc2s1	none
COc1ccc(C(=O)OC(C)CN2CCOCC2)cc1 (stereo not given)	none
CCCNS(=O)(=O)c1ccc(CCC(=O)N2CCCCC2)cc1	none
Cc1cc2c(cc1C)NC(c1c(C)n(C)n(-c3ccccc3)c1=O)C1=C(CC(C)(C)CC1=O)N2 (stereo not given)	T cruzi repl 55 (no result: CSC inhib)
Oc1ccc2ccccc2c1/C=N/Nc1ccccc1	none
COc1cc(/C=N/NC(=O)c2ccc(C)nc2)cc([N+](=O)[O-])c1O	none
O=C(CSC(=S)N1CCOCC1)Nc1nccs1	none
O=S(=O)(Nc1nc(-c2sccc2Cl)cs1)c1cc(Cl)ccc1Cl	CSC inhib 119
N#Cc1ccc(COc2ccc(CCO)cc2-n2nc3ccccc3n2)cc1	none
Cc1ccc(-c2c[n+](Cc3ccc(Cl)c(Cl)c3)c3n2CCC3)cc1	Beta apoptosis 89.0
CCC(=O)OCC(=O)Nc1ccc(OC)cc1[N+](=O)[O-]	none
CC(=O)Nc1nnc(SCC(=O)Nc2ccc3c(c2)OCCO3)s1	none
Nc1ccc(C(=O)N/N=C\c2ccc(OC(=O)c3ccccc3Cl)cc2)cc1	Calb FLC 79
NS(=O)(=O)c1ccc(CCNC(=O)COC(=O)Cc2ccc([N+](=O)[O-])cc2)cc1	none (no result: T cruzi repl, Calb FLC)
Nc1c(-c2cccs2)cnn1-c1nc(-c2ccc(Cl)cc2Cl)cs1	none
CCOC(=O)/C(=N/Nc1ccc(OC)cc1)N1CCCc2ccccc21	CSC inhib 75.4
Clc1ccc(Cl)c(OCCCCN2CCNCC2)c1	T cruzi repl 60, CSC inhib 96
COC(=O)c1ccc(N2NC(=O)/C(=C/c3ccc(-c4ccc(Cl)c(C(=O)O)c4)o3)C2=O)cc1	Calb FLC 62 (no result: Beta apoptosis, CSC inhib)
Cc1ccc(NCc2nnc3n2CCCCC3)c(C)c1	none
COc1cc(C2C3=C(CC(C)(C)CC3=O)NC3=C2C(=O)c2ccccc23)ccc1O (stereo not given)	none
Cc1[nH]c(=O)[nH]c(=O)c1S(=O)(=O)N1CCN(c2ccccc2)CC1	none
Cc1ccc(NS(=O)(=O)c2cc(NC(=O)c3cc(=O)[nH]c(=O)[nH]3)ccc2Cl)c(C)c1	none
CCc1cccc(OCC(=O)Nc2ccc(C)c(S(=O)(=O)N3CCCCCC3)c2)c1	none
C#CC(C)(CC)NC(=O)c1cc2cccc(CC=C)c2oc1=O (stereo not given)	none
CN(C)c1ccc(/C=C(\Cl)c2nc3ccccc3s2)cc1	CSC inhib 92 (no result: T cruzi repl, Mdm2 MdmX PPI, NLRP3 yeast inh, Calb FLC)
Cc1ccc(C2(c3noc(CN4CCC(c5ccncc5)CC4)n3)CCCC2)cc1	Calb FLC 119, CSC inhib 92
CCCCCn1c(=O)[nH]c2cc(C(=O)NCCCN(CC)CC)ccc2c1=O	none
NNc1ncnc2scc(-c3ccc(Cl)cc3)c12	Beta apoptosis 94
COc1cc([C@@H]2[C@H]3CN(C)CC=C3C(C#N)=C(N)C2(C#N)C#N)cc2c1OCO2	none
C/C=C(\C)CN1CCC(n2nccc2NC(=O)c2ccc3c(c2)OCO3)CC1	none
O=C(Nc1ccccc1F)C(=Cc1sc(N2CCOCC2)nc1-c1ccccc1)C(=O)Nc1ccccc1F	none
C#CCOCCOCCOCCNc1nc(N2CCN(C(=O)CCCCCCCCCCNC(=O)[C@H](CCCCN)n3cc(C[C@@H](C)CC)nn3)CC2)nc(N2CCN(C(=O)CCCCCCCCCCNC(=O)[C@H](CCCCN)n3cc(C[C@@H](C)CC)nn3)CC2)n1	T cruzi repl 55, Beta apoptosis 114, CSC inhib 166 (no result: Mdm2 MdmX PPI, NLRP3 yeast inh)
Cc1ccc(-c2csc(=S)n2CC(=O)OCC(=O)NCc2ccco2)cc1	none
COc1ccc(/C(N)=N/OC(=O)c2cccc([N+](=O)[O-])c2C)cc1OC	none
O=C(COC(=O)c1ccccc1NC(=O)c1ccccc1)c1cccc([N+](=O)[O-])c1	none
COc1ccc(S(=O)(=O)N2CCOC2CNC(=O)C(=O)NCCCc2ccccc2)cc1 (stereo not given)	none (no result: CSC inhib)
O=C(NC(=S)Nn1cnc2c(cnn2-c2ccccc2)c1=O)c1ccc(Cl)cc1	Calb FLC 101
CC(=O)Oc1ccc(N(C(C)=O)S(=O)(=O)c2cccs2)c2ccccc12	Beta apoptosis 93
CC(C)c1ccc(NC(=O)c2csnn2)cc1	none
Cc1ccccc1C1c2[nH]c3ccccc3c2CCN1CCCn1cccn1 (stereo not given)	none
CN1CCN(CC(=O)N2N=C(c3cccs3)CC2c2ccco2)CC1 (stereo not given)	none
Cc1ccc(-c2nc3cc(Br)cnc3nc2-c2ccc(C)cc2)cc1	T cruzi repl 58
CCOC(=O)Nc1nc(-c2ccc(F)cc2F)cs1	none
COc1ccc(C(=O)C[n+]2cc(-c3ccc(OC)cc3)n3c2CCCC3)cc1	T cruzi repl 62.2!
O=C(NC(N1CCOCC1)C(Cl)(Cl)Cl)c1cc([N+](=O)[O-])cc([N+](=O)[O-])c1 (stereo not given)	T cruzi repl 94
CC(C)COC(=O)c1cccc2c1-c1ccccc1/C2=N\O	CSC inhib 120
COc1ccc(C2C3=C(Nc4ncnn42)c2ccccc2CCC3)cc1 (stereo not given)	none
OCCCCNCc1ccc(OCc2ccc(Cl)cc2Cl)cc1	T cruzi repl 60.0, CSC inhib 91.4
O=C(Nc1nnc(-c2ccncc2)o1)c1ccc2ccccc2c1	Calb FLC 90 (no result: Beta apoptosis)
COc1cccc(-n2c(SCC(N)=O)nc3c([nH]c4ccccc43)c2=O)c1	none (no result: Beta apoptosis)
Cc1ccn2cc(C(=O)Nc3cccc(C(=O)NC4CC4)c3)nc2c1	none (no result: T cruzi repl, Beta apoptosis, Calb FLC, CSC inhib)
Cc1ccc2c(Cn3cc(C(F)(F)F)cc(Cl)c3=O)cc(=O)oc2c1	none
COc1ccc(C(=O)C2CCCN(Cc3cccc4c3OCO4)C2)cc1OC (stereo not given)	T cruzi repl 62
NC(=O)c1nnn(-c2ccccc2)c1N	none (no result: Beta apoptosis)
Cc1cc(C(=O)N/N=C/c2cc(N=Nc3ccccc3)ccc2O)n[nH]1	Beta apoptosis 83, CSC inhib 109 (no result: Mdm2 MdmX PPI, NLRP3 yeast inh)
Nc1c(C(=O)c2ccccc2)sc2nsc(SCCN3CCCC3)c12	T cruzi repl 55.3, CSC inhib 89.4
